Activity calls are given as the source filed them.

The subject of one data set is J774. The experiment in a line: Cytotoxicity against mouse J774 cells incubated for 48 hrs by MTT assay. The data set is classed as cell-based. Conditions: J774, 48 h. In a few lines: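 J774.1 cells grown in RPMI-1640 + 10% heat-inactivated FCS, 2 mM L-glutamine, penicillin-streptomycin, 37 °C, 5% CO2. Seeded at 10^5 cells/well and left overnight, then compound in fresh medium for 48 h. MTT 0.5 mg/ml final, 2 h; SDS 0.1% final, 2 h at 37 °C; read at 595 nm. Triplicate samples, ≥2 independent experiments; CC50 calculated.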

The test system of data set [1] is Leishmania donovani. The experiment in a line: Antileishmanial activity against Leishmania donovani MHOM/SD/00/1S-2D promastigotes incubated for 72 hrs by MTT assay. The data set is classed as functional, organism-based. In a few lines: (§1)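 Parasites washed in HBSS-Glc and resuspended at 2×10^6 cells/ml in fresh growth medium with compound at 0.78-50.0 µM. Promastigotes grown in RPMI 1640-modified medium + 10% HIFCS, 72 h at 26 °C; axenic amastigotes in medium 199 + 20% HIFCS + 50 µg/ml hemin, 96 h at 32 °C. MTT 0.5 mg/ml for 2 h, formazan dissolved in SDS (5% final), absorbance 590 nm. Triplicates, ≥2 experiments, IC50 computed.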

Data set [2] concerns Leishmania pifanoi. The experiment in a line: Antileishmanial activity against Leishmania pifanoi […] axenic amastigotes incubated for 96 hrs by MTT assay. In kind it is functional, organism-based. The method in brief: as §1
Data set [3] in a line: Selectivity index, ratio of IC50 for mouse J774 cells to IC50 for Leishmania pifanoi […] axenic amastigotes. In kind it is toxicity. To be noted: read-out: Ratio IC50.
The test system of data set [4] is Leishmania donovani. The experiment in a line: Induction of cell cycle arrest in Leishmania donovani MHOM/SD/00/1S-2D promastigotes assessed as cell accumulation in subG1 phase at 10 uM incubated for 48 hrs by propidium iodide staining based flow cytometric analysis (RVb = 4.6%). In kind it is functional.
Data set [5] has as its system Leishmania donovani. The experiment in a line: Induction apoptosis in Leishmania donovani MHOM/SD/00/1S-2D promastigotes at 20 uM incubated for 48 hrs by propidium iodide staining based flow cytometric analysis. The data set is classed as functional, organism-based.
Data set [6] is described as follows: Drug localization in KCN-induced depolarized Leishmania pifanoi MHOM/VE/60/Ltrod axenic amastigotes mitochondria at 20 uM pretreated with KCN for 15 mins followed by compound addition and measured at 1 hr by MitoTracker dye based confocal microscopic method. In kind it is ADME. The method in brief:
(§2)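 Living axenic amastigotes given compound 20 µM for 1 h at 32 °C, then DAPI 5 µg/ml for 30 min before confocal imaging. Compound ex 488/em 520 nm, DAPI ex 350/em 460 nm. For depolarized mitochondria, 1 mM KCN added 15 min before compound. For colocalization, MitoTracker Red 0.05 µM (10 min, 32 °C) preceded compound; overlap given as Pearson coefficient.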

Data set [7] relates to Leishmania donovani. The experiment in a line: Induction of morphological damage in Leishmania donovani MHOM/SD/00/1S-2D promastigotes assessed as increase in intracellular acidic pH at 5 uM pretreated with acridine orange followed by compound addition and measured at 1 hr by acridine orange based confocal microscopic method. In kind it is functional, organism-based. In a few lines:
(§3)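 Promastigotes at 40×10^6 cells/ml loaded with acridine orange 2 μM (5 min, 26 °C), washed and readjusted to the same density. Kinetic fluorescence (ex 488/em 530 nm) followed after adding compound 5 μM once the signal was stable. For confocal imaging, loaded cells were given compound 5 μM for 1 h, washed and immobilized on hydrogel; imaged at ex 488/em 650 nm.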

In data set [8] the test system is Leishmania donovani. Kind of data set: Induction of morphological changes in Leishmania donovani MHOM/SD/00/1S-2D promastigotes assessed as strong vacuolization of the cytoplasm at 5 uM incubated for 12 hrs by TEM analysis. In kind it is functional, organism-based. The method in brief:
(§4)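 Promastigotes held in full growth medium with compound 5 μM for 12 h. Washed with HBSS, fixed in 5% glutaraldehyde, post-fixed with 2.5% OsO4 for 1 h, dehydrated through graded ethanol, treated with propylene oxide, embedded in Epon 812. Sections cut with a diamond knife and examined by transmission electron microscopy.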

The test system of data set [9] is Leishmania donovani. The experiment in a line: Induction of morphological changes in Leishmania donovani MHOM/SD/00/1S-2D promastigotes assessed as swollen mitochondrion at 5 uM incubated for 12 hrs by TEM analysis. The data set is classed as functional, organism-based. The method in brief:
as §4

Data set [10] concerns Leishmania donovani. The experiment in a line: Induction of plasma membrane permeabilization in Leishmania donovani MHOM/SD/00/1S-2D promastigotes at 50 uM by sytox green-based fluorescence assay. In kind it is functional, organism-based. In a few lines: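 Promastigotes at 20×10^6 cells/ml in HBSS-Glc with SYTOX Green 1.0 μM final. Compound added after a stable baseline; fluorescence rise (ex 504/em 524 nm) monitored. Values given as percent of full permeabilization by 0.1% Triton X-100.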

The nature of data set [11]: Drug localization in mitochondria of Leishmania pifanoi MHOM/VE/60/Ltrod axenic amastigotes assessed as punctate pattern formation at 20 uM incubated for 1 hr by DAPI staining based confocal microscopic method. In kind it is ADME. In a few lines: as §2
The subject of data set [12] is Leishmania donovani. The experiment in a line: Induction of mitochondrial dysfunction in Leishmania donovani MHOM/SD/00/1S-2D promastigotes as mitochondrial membrane potential at 25 uM incubated for 4 hrs by Rh123 staining based flow cytometry. In kind it is functional, organism-based.
For data set [13], the system named is Leishmania pifanoi. The experiment in a line: Antileishmanial activity against CFSE-labelled Leishmania pifanoi MHOM/VE/60/Ltrod axenic amastigotes infected in mouse peritoneal macrophage assessed as infection index at 10 uM incubated for 12 hrs by DAPI staining based confocal microscopic method (reference value: 5.3 +/- 2.5). In kind it is functional.
Data set [14] concerns Leishmania donovani. The experiment in a line: Induction of morphological damage in Leishmania donovani MHOM/SD/00/1S-2D promastigotes assessed as increase in intracellular acidic pH at 5 uM pretreated with acridine orange followed by compound addition by acridine orange based fluorescence assay. In kind it is functional, organism-based. In a few lines: as §3
The subject of data set [15] is Leishmania donovani. Kind of data set: Induction of morphological changes in Leishmania donovani MHOM/SD/00/1S-2D promastigotes assessed as appearance of distended acidocalcisomes at 5 uM incubated for 12 hrs by TEM analysis. The data set is classed as functional, organism-based. The method in brief: as §4
In data set [16] the test system is Leishmania donovani. Kind of data set: Induction of mitochondrial dysfunction in Leishmania donovani MHOM/SD/00/1S-2D promastigotes as mitochondrial membrane potential at 50 uM incubated for 4 hrs by Rh123 staining based flow cytometry. In kind it is functional, organism-based.
Data set [17] deals with Leishmania donovani. The experiment in a line: Antileishmanial activity against Leishmania donovani promastigotes harboring 3-Luc gene assessed as decrease in parasites viability using DMNEP-D-luciferin as substrate at 50 uM incubated for 10 mins by luminescence assay relative to control. In kind it is functional. The method in brief:
(§5)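 3-Luc L. donovani promastigotes, episomally expressing cytoplasmic firefly luciferase and grown at 26 °C in RPMI 1640-modified medium + 10% HIFCS with G-418 (30 µg/ml). Assay: cells at 20 × 10^6/ml in HBSS-Glc with caged DMNPE-luciferin (50 µM final). Compound added once luminescence plateaued; luminescence followed over time, expressed as % of value at addition (100%). Luciferase inhibition controls run.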

Data set [18] can be described thus: Inhibition of luciferase (unknown origin) at 50 uM.
For data set [19], the system named is Leishmania donovani. Kind of data set: Antileishmanial activity against Leishmania donovani promastigotes harboring 3-Luc gene assessed as threshold concentration of compound using DMNEP-D-luciferin as substrate measured at < 5 mins by luminescence assay. The data set is classed as functional. The method in brief:
as §5

The test system of data set [20] is Leishmania donovani. The experiment in a line: Induction of cell cycle arrest in Leishmania donovani MHOM/SD/00/1S-2D promastigotes assessed as cell accumulation in subG1 phase at 20 uM incubated for 48 hrs by propidium iodide staining based flow cytometric analysis (RVb = 4.6%). In kind it is functional.

As for `COc1ccc2nc(C)cc(Nc3ccc(Oc4ccc(Cl)c5ccccc45)c(Cl)c3)c2c1`, the IC50 is greater than 50 µM with J774, 4.4 µM in the data set with Leishmania donovani [1] and 6.2 µM in the data set with Leishmania pifanoi [2]. The selectivity ratio in data set [3] is greater than 8.1. For the same molecule, the Activity in the data set on Leishmania donovani [4] was found to be 22.5%.

Regarding `CCOCC(=O)NCCNc1cc(/C=C/c2ccccc2)nc2ccccc12`, the outcome in the data set on Leishmania donovani [5] and in the data set with Leishmania donovani [10] was inactive. Besides, the Drug uptake result in [6] and in [11] was “Active” in each case. In addition, the result with Leishmania donovani [7], in the data set with Leishmania donovani [8], in the data set on Leishmania donovani [9], in the data set with Leishmania donovani [12], in the data set with Leishmania donovani [14] and in the data set with Leishmania donovani [15] was Active. Also, in the data set with Leishmania donovani [16], the outcome was Active. The IC50 was determined as 22.2 µM with J774, 3.4 µM in the data set on Leishmania donovani [1] and 1.6 µM with Leishmania pifanoi [2]. The Activity_index in the data set with Leishmania pifanoi [13] is listed as 1.6. The Activity in the data set on Leishmania donovani [17] amounted to 16.7%; with Leishmania donovani [19], 3.12 µM; with Leishmania donovani [20] it was 4.3%. The molecule further yielded an inhibition in data set [18] of less than 2%. Also, the selectivity ratio in data set [3] was 13.8.

The values above are taken from ChEMBL document CHEMBL4346674, “Structure-activity relationships and mechanistic studies of novel mitochondria-targeted, leishmanicidal derivatives of the 4-aminostyrylquinoline scaffold” (Eur J Med Chem, 2019).
